The results in this text go back to ChEMBL document CHEMBL3272265, “Interferon inducing activities of derivatives of 1,3-dimethyl-4-(3-dimethylaminopropylamino)-1H-pyrazolo(3,4-b)quinoline and related compounds” (J Med Chem, 1976).

SMILES strings stand for the structures. The source made the active and inactive calls. No cut-off for these calls is given here.

Data set [1] concerns Mus musculus. Description: Induction of interferon level in CD-1 mouse serum at 50 mg/kg, ip after 18 to 20 hrs by vesicular stomatitis virus plaque reduction assay. It is filed as functional, organism-based. The arrangement: dose 50 mg/kg. A digest of the protocol:
(§1)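 Dosing was oral or ip in 15-g female CD-1 mice, at least three per dose level, with compound in sterile distilled water as a solution or suspension. Pooled sera were collected 18–20 hr after dosing. Interferon units/ml were quantified by a plaque reduction assay on mouse L cells with vesicular stomatitis virus challenge, run against an NIAID reference mouse interferon standard.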
A general note: Plaques are areas of infected cells; plaque reduction assays count them against a control.

Data set [2] relates to Mus musculus. Nature of the data set: Toxicity in CD-1 mouse at 300 mg/kg, ip. It counts as organism-based. The arrangement: dose 300 mg/kg, route intraperitoneal. To be noted: in vivo.
Data set [3] relates to Mus musculus. Nature of the data set: Induction of interferon level in CD-1 mouse serum at 100 mg/kg, ip after 18 to 20 hrs by vesicular stomatitis virus plaque reduction assay. It counts as functional, organism-based. The arrangement: dose 100 mg/kg. In a few lines: as §1
Data set [4] concerns Mus musculus. Description: Induction of interferon level in CD-1 mouse serum at 100 mg/kg, po after 18 to 20 hrs by vesicular stomatitis virus plaque reduction assay. It is filed as functional, organism-based. The arrangement: dose 100 mg/kg. A digest of the protocol: as §1
Data set [5] relates to Mus musculus. Nature of the data set: Induction of interferon level in CD-1 mouse serum at 400 mg/kg, po after 18 to 20 hrs by vesicular stomatitis virus plaque reduction assay. The arrangement: dose 400 mg/kg. It is filed as functional, organism-based. A digest of the protocol:
as §1

In data set [6] the test system is Mus musculus. Nature of the data set: Induction of interferon level >= 32 units/mL in ip dosed CD-1 mouse serum after 18 to 20 hrs by vesicular stomatitis virus plaque reduction assay. It counts as functional. To be noted: CD-1, Serum, read-out: MED. In a few lines: (§2)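 Female CD-1 mice (15 g; at least three per dose) received compound dissolved or suspended in sterile distilled water, orally or ip. They were bled 18–20 hr later and sera pooled. Interferon was titrated by plaque reduction in mouse L cells challenged with vesicular stomatitis virus, with an NIAID reference mouse interferon standard. MED was the lowest dose giving ≥32 units/ml. Top doses were 400 mg/kg po and 300 mg/kg ip.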

For data set [7], the system named is Mus musculus. Description: Induction of interferon level in CD-1 mouse serum at 300 mg/kg, ip after 18 to 20 hrs by vesicular stomatitis virus plaque reduction assay. It counts as functional, organism-based. The arrangement: dose 300 mg/kg. In a few lines:
as §1

The subject of data set [8] is Mus musculus. Description: Induction of interferon level in CD-1 mouse serum at 200 mg/kg, po after 18 to 20 hrs by vesicular stomatitis virus plaque reduction assay. It is filed as functional, organism-based. The arrangement: dose 200 mg/kg. A digest of the protocol: as §1
The test system of data set [9] is Mus musculus. Nature of the data set: Induction of interferon level >= 32 units/mL in po dosed CD-1 mouse serum after 18 to 20 hrs by vesicular stomatitis virus plaque reduction assay. It counts as functional. To be noted: CD-1, Serum, read-out: MED. In a few lines: as §2

As to `Cc1nn(C)c2nc3ccccc3c(OCCCN(C)C)c12.Cl`, in the data set with Mus musculus [1], the outcome was inactive. The Activity result with Mus musculus [2] was “Toxic”.

With `Cc1nn(C)c2nc3ccccc3c(NCCC3CCCN3C)c12.Cl` (stereo not given), the result in the data set on Mus musculus [3] was inactive. Further, the Activity result in the data set with Mus musculus [2] was “Toxic”.

As for `Cc1nn(C)c2nc3ccccc3c(NCCCN3CCCC3=O)c12.Cl`, in the data set on Mus musculus [3], the outcome was inactive. In the data set with Mus musculus [2], the Activity entry was “Toxic”.

For the compound `CCOC(=O)c1cnc2c(c(C)nn2C)c1NCCCN(C)C`, the outcome in the data set on Mus musculus [4] was inactive.

On to `Cc1cccc2nc3c(c(C)nn3C)c(NCCCN(C)C)c12.Cl`, for which the result with Mus musculus [3] and in the data set on Mus musculus [5] was inactive. Besides, in the data set on Mus musculus [2], the Activity result is listed as “Toxic”.

On to `Cc1nn(C)c2nc3ccccc3c(NCCN3CCCC3)c12.Cl`, for which, in the data set with Mus musculus [3], the result was inactive. Moreover, in the data set with Mus musculus [2], the Activity entry is reported as “Toxic”.

With `Cc1nn(CC(F)(F)F)c2nc3ccccc3c(NCCCN(C)C)c12.Cl`, in the data set with Mus musculus [3], the outcome was inactive. Besides, the Activity result in the data set with Mus musculus [2] was “Toxic”.

On to `CN(C)CCCNc1c2ccccc2nc2ccccc12.Cl`, for which the minimal effective dose with Mus musculus [6] is no less than 300 mg/kg. In addition, in the data set on Mus musculus [5], the result was inactive.

On to `CCn1nc(C)c2c(NCCCN(C)C)c3ccccc3nc21.Cl`, for which the outcome in the data set on Mus musculus [7], with Mus musculus [3] and in the data set on Mus musculus [5] was inactive. In the data set on Mus musculus [2], the Activity result is “Toxic”.

On to `Cc1nn(C)c2nc3ccccc3c(SCCCN(C)C)c12.Cl`, for which the outcome in the data set with Mus musculus [8] and with Mus musculus [1] was inactive. Moreover, in the data set on Mus musculus [2], the Activity result is reported as “Toxic”.

In the case of `CCc1nn(C)c2nc3ccccc3c(NCCCN(C)C)c12.Cl`, in the data set with Mus musculus [3], the outcome was inactive. The Activity result with Mus musculus [2] is “Toxic”. Further, the minimal effective dose in the data set on Mus musculus [9] was found to be 200 mg/kg.

Take `COc1ccc2nc3c(c(C)nn3C)c(NCCCN(C)C)c2c1.Cl`: the outcome in the data set with Mus musculus [3] was inactive. The Activity result with Mus musculus [2] is listed as “Toxic”. For the same compound, the minimal effective dose in the data set on Mus musculus [9] is 200 mg/kg.

With `Cc1nn(Cc2ccccc2)c2nc3ccccc3c(NCCCN(C)C)c12.Cl`, the result with Mus musculus [3] was inactive. Moreover, the Activity result in the data set with Mus musculus [2] is listed as “Toxic”.

On to `Cc1nn(C)c2nc3cc(C(F)(F)F)ccc3c(NCCCN(C)C)c12.Cl`, for which the result in the data set on Mus musculus [3] was inactive. For the same compound, the Activity result in the data set with Mus musculus [2] is “Toxic”.

Turning to `Cc1nn(C(C)C)c2nc3ccccc3c(NCCCN(C)C)c12.Cl`, in the data set on Mus musculus [1], the result was inactive. Moreover, the Activity entry in the data set on Mus musculus [2] was “Toxic”.

For `COC(=O)Cn1nc(C)c2c(NCCCN(C)C)c3ccccc3nc21.Cl`, in the data set with Mus musculus [3], the result was inactive. Also, in the data set on Mus musculus [2], the Activity entry is “Toxic”.

With `Cc1nn(C)c2nc3ccccc3c(NCCCN3CCOCC3)c12.Cl`, in the data set with Mus musculus [6], the minimal effective dose was 300 mg/kg. In the data set on Mus musculus [5], the outcome was inactive.

In the case of `Cc1nn(C)c2nc3ccccc3c(NCCc3ccccn3)c12.Cl`, the result in the data set on Mus musculus [1] was inactive. The Activity result in the data set on Mus musculus [2] was “Toxic”.

With `Cc1nn(CCCN(C)C)c2nc3ccccc3cc12.Cl`, the outcome with Mus musculus [3] was inactive. The Activity result with Mus musculus [2] is given as “Toxic”.

Regarding `Cc1cc2nc3c(c(C)nn3C)c(NCCCN(C)C)c2cc1C.Cl`, the minimal effective dose in the data set with Mus musculus [6] was 25 mg/kg; with Mus musculus [9], 50 mg/kg.

With `Cc1nn(C)c2nc3ccc(Cl)cc3c(NCCCN(C)C)c12.Cl`, the result in the data set on Mus musculus [3] was inactive. Further, the Activity entry in the data set with Mus musculus [2] is listed as “Toxic”.

`Cc1nn(C)c2nc3ccccc3c(NCCCCCN(C)C)c12.Cl`: the minimal effective dose in the data set with Mus musculus [6] was found to be 150 mg/kg; in the data set with Mus musculus [9], 200 mg/kg.

`Cc1nn(C)c2nc3c(ccc4ncccc43)c(NCCCN(C)C)c12.Cl`: the minimal effective dose in the data set with Mus musculus [6] and in the data set with Mus musculus [9] was 100 mg/kg in each case.

On to `CNCCCNc1c2ccccc2nc2c1c(C)nn2C.Cl`, for which the minimal effective dose is 150 mg/kg in the data set on Mus musculus [6] and 200 mg/kg in the data set with Mus musculus [9].

Consider `CCCCN(CCCC)CCCNc1c2ccccc2nc2c1c(C)nn2C.Cl`, for which the result in the data set on Mus musculus [3] was inactive. The Activity result with Mus musculus [2] is “Toxic”.

As for `Cc1nn(C)c2nc3ccccc3c(NCCCN3CCCCC3)c12.Cl`, the result with Mus musculus [3] was inactive. For the same compound, the Activity result with Mus musculus [2] is listed as “Toxic”. Further, in the data set on Mus musculus [9], the minimal effective dose was determined as 200 mg/kg.

In the case of `Cc1nn(CCCN(C)C)c2nc3ccccc3c(NCCCN(C)C)c12.Cl`, the outcome in the data set with Mus musculus [3] and with Mus musculus [5] was inactive. In addition, the Activity result in the data set on Mus musculus [2] is “Toxic”.

`Cc1nn(C)c2nc3c(c(NCCCN(C)C)c12)CCCC3`: the result in the data set on Mus musculus [3] and in the data set with Mus musculus [5] was inactive.

`Cc1nn(C)c2nc3ccccc3c(NCc3cccnc3)c12.Cl`: the outcome in the data set with Mus musculus [3] was inactive. In addition, the Activity entry in the data set with Mus musculus [2] is “Toxic”.

In the case of `Cc1cccc2c(NCCCN(C)C)c3c(C)nn(C)c3nc12.Cl`, in the data set on Mus musculus [3], the outcome was inactive. In the data set on Mus musculus [2], the Activity entry is on record as “Toxic”.

Regarding `Cc1nn(C)c2nc3ccc([N+](=O)[O-])cc3c(NCCCN(C)C)c12.Cl`, the result in the data set on Mus musculus [3] was inactive. The Activity result in the data set on Mus musculus [2] is listed as “Toxic”.

With `CCc1ccc2c(NCCCN(C)C)c3c(C)nn(C)c3nc2c1.Cl`, the outcome with Mus musculus [3] was inactive. The Activity entry with Mus musculus [2] is recorded as “Toxic”. Besides, the minimal effective dose in the data set with Mus musculus [9] was found to be 200 mg/kg.

Consider `Cc1nn(C)c2nc3ccccc3c(N3CCC(CCN(C)C)CC3)c12.Cl`, for which the result in the data set with Mus musculus [1] was inactive. The Activity entry in the data set on Mus musculus [2] is given as “Toxic”.

For the compound `CCC1CCC(C)N(CCCNc2c3ccccc3nc3c2c(C)nn3C)C1.Cl` (stereo not given), in the data set on Mus musculus [3], the outcome was inactive. In the data set with Mus musculus [2], the Activity result is listed as “Toxic”.

Regarding `Cc1nn(C)c2nc3ccccc3c(NCCCNC34CC5CC(CC(C5)C3)C4)c12.Cl`, the Activity result in the data set with Mus musculus [2] is given as “Toxic”. In the data set on Mus musculus [4], the result was inactive.

On to `Cc1nn(C)c2nc3ccc(I)cc3c(NCCCN(C)C)c12.Cl`, for which the outcome in the data set on Mus musculus [3] was inactive. Besides, the Activity entry with Mus musculus [2] is “Toxic”. Besides, the minimal effective dose in the data set on Mus musculus [9] was no less than 400 mg/kg.

As to `Cc1ccc2nc3c(c(C)nn3C)c(NCCCN(C)C)c2c1.Cl`, the minimal effective dose with Mus musculus [6] and in the data set with Mus musculus [9] was 50 mg/kg in each case.

Turning to `Cc1ccc2c(NCCCN(C)C)c3c(C)nn(C)c3nc2c1C.Cl`, the minimal effective dose in the data set with Mus musculus [6] and with Mus musculus [9] was 200 mg/kg in each case.

For `Cc1nn(C)c2nc3ccccc3c(NC3CC3)c12.Cl`, the Activity result in the data set on Mus musculus [2] is “Toxic”. In addition, the outcome in the data set on Mus musculus [4] was inactive.

In the case of `CCNc1ccc2nc3c(c(C)nn3C)c(NCCCN(C)C)c2c1.Cl`, the minimal effective dose in the data set with Mus musculus [6] was found to be 25 mg/kg; in the data set with Mus musculus [9], 50 mg/kg.

With `Cc1nn(C)c2nc3cc(Cl)ccc3c(NCCCN(C)C)c12.Cl`, the minimal effective dose in the data set with Mus musculus [6] and in the data set with Mus musculus [9] was no less than 100 mg/kg each time.

As to `CCc1n[nH]c2nc3ccccc3c(NCCCN(C)C)c12.Cl`, the outcome with Mus musculus [3] was inactive. Moreover, the Activity result in the data set with Mus musculus [2] was “Toxic”.

As to `CCc1ccc2nc3c(c(C)nn3C)c(NCCCN(C)C)c2c1.Cl`, in the data set on Mus musculus [3], the result was inactive. In the data set with Mus musculus [2], the Activity entry is listed as “Toxic”. Moreover, in the data set with Mus musculus [9], the minimal effective dose was found to be 200 mg/kg.

Take `COc1cc2nc3c(c(C)nn3C)c(NCCCN(C)C)c2cc1OC.Cl`: the minimal effective dose in the data set with Mus musculus [6] and with Mus musculus [9] was 50 mg/kg throughout.

Turning to `CCN(CC)CCCNc1c2ccccc2nc2c1c(C)nn2C.Cl`, the minimal effective dose was determined as 300 mg/kg in the data set with Mus musculus [6] and 400 mg/kg in the data set with Mus musculus [9].
